In brackets after ≈: the same amount, converted by molar mass. Activity calls are given as the source filed them. The calls are words filed in the database; no cut-off is given here.
Experiments:
[1] = test system: Pseudomonas aeruginosa; experiment: Antibacterial activity against Pseudomonas aeruginosa PA694 in CD-1 mouse model of thigh infection administered as iv bid for 2 to 12 hrs of post-infection measured after 24 hrs; format: functional
How it was run: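 Female specific-pathogen-free CD-1 mice (22 ± 2 g), groups of 5, inoculated intramuscularly into right thigh with 3-5 x 10^6 CFU/mouse P. aeruginosa PA694 (UTI isolate). IV dosing at 5, 15 and 40 mg/kg at 2 and 12 h post-infection. Thigh muscle harvested at 24 h, homogenized in PBS pH 7.4, plated on Brain Heart Infusion agar + 0.5% charcoal; CFU/g thigh vs untreated controls; Mann-Whitney.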

[2] = test system: Pseudomonas aeruginosa; experiment: Antibacterial activity against Pseudomonas aeruginosa PA694 in CD-1 mouse model of thigh infection assessed as reduction in log10CFU per gram of thigh at 5 mg/kg, iv bid administered 2 to 12 hrs of post-infection measured after 24 hrs relative to untreated control; format: functional
How it was run: (§1)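 Groups of 5 female specific-pathogen-free CD-1 mice, 22 ± 2 g. Right thigh inoculated intramuscularly with 3-5 x 10^6 CFU/mouse of P. aeruginosa PA694 (UTI isolate). Dosed IV at 5, 15 or 40 mg/kg at 2 and 12 h post-infection. Thigh muscle harvested at 24 h post-infection, homogenized in PBS (pH 7.4), plated on Brain Heart Infusion agar + 0.5% charcoal. Log10 CFU per gram thigh compared with 24 h untreated control.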

[3] = test system: Pseudomonas aeruginosa; experiment: Antibacterial activity against Pseudomonas aeruginosa PA694 in CD-1 mouse model of thigh infection assessed as reduction in log10CFU per gram of thigh at 15 mg/kg, iv bid administered 2 to 12 hrs of post-infection measured after 24 hrs relative to untreated control; format: functional; how it was run: as §1
[4] = test system: Pseudomonas aeruginosa; experiment: Antibacterial activity against Pseudomonas aeruginosa PA694 in CD-1 mouse model of thigh infection assessed as reduction in log10CFU per gram of thigh at 40 mg/kg, iv bid administered 2 to 12 hrs of post-infection measured after 24 hrs relative to untreated control; format: functional; how it was run: as §1
[5] = test system: Pseudomonas aeruginosa; experiment: Antibacterial activity against Pseudomonas aeruginosa PA1145 in BALB/c mouse model of lung infection administered intranasally as bid for 2 to 12 hrs of post-infection measured after 24 hrs; format: functional
How it was run: (§2)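 Female BALB/c mice (18–20 g) infected intranasally with ~2 x 10^7 CFU/mouse P. aeruginosa PA1145 (cystic fibrosis isolate) under light anesthesia. Dosing at 2 and 12 h post-infection, IV (compound, tigecycline, amikacin) or intranasal (tobramycin); n = 6 per group. Lungs harvested 24 h after treatment start, homogenized, plated on MacConkey agar, 37 °C overnight; CFU/g lung; Mann-Whitney vs T = 0 h or 24 h controls.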

[6] = test system: Pseudomonas aeruginosa; experiment: Antibacterial activity against Pseudomonas aeruginosa PA1145 in BALB/c mouse model of lung infection assessed as reduction in log10CFU per gram of lung at 40 mg/kg, in bid administered 2 to 12 hrs of post-infection measured after 24 hrs relative to untreated control; format: functional, organism-based; how it was run: as §2
[7] = test system: Pseudomonas aeruginosa; experiment: Antibacterial activity against Pseudomonas aeruginosa PA1145 in BALB/c mouse model of lung infection assessed as reduction in log10CFU per gram of lung compound administered intranasally as bid for 2 to 12 hrs of post-infection measured after 24 hrs; format: functional
How it was run: (§3)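 Female BALB/c mice, 18 to 20 g, infected intranasally under light anesthesia with ~ 2 x 10^7 CFU/mouse of P. aeruginosa PA1145 (cystic fibrosis isolate) in 0.05 mL. Treatment at 2 and 12 h post-infection, IV, or intranasally for tobramycin; n = 6 per group. Lungs harvested 24 h after treatment began, homogenized, plated on MacConkey medium, incubated overnight at 37 °C in 5% CO2. CFU per gram lung compared with T = 24 h untreated control.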

[8] = test system: Pseudomonas aeruginosa; experiment: Antibacterial activity against Pseudomonas aeruginosa PA694 in CD-1 mouse model of thigh infection assessed as reduction in log10CFU per gram of thigh administered intranasally as bid for 2 to 12 hrs of post-infection measured after 24 hrs; format: functional
[9] = test system: Pseudomonas aeruginosa; experiment: Antibacterial activity against Pseudomonas aeruginosa PA1145 in BALB/c mouse model of lung infection administered as iv bid for 2 to 12 hrs of post-infection measured after 24 hrs; format: functional; how it was run: as §2
[10] = test system: Pseudomonas aeruginosa; experiment: Antibacterial activity against Pseudomonas aeruginosa PA1145 in BALB/c mouse model of lung infection assessed as reduction in log10CFU per gram of lung at 5 mg/kg, iv bid administered 2 to 12 hrs of post-infection measured after 24 hrs relative to untreated control; format: functional; how it was run: as §3
[11] = test system: Pseudomonas aeruginosa; experiment: Antibacterial activity against Pseudomonas aeruginosa PA1145 in BALB/c mouse model of lung infection assessed as reduction in log10CFU per gram of lung at 15 mg/kg, iv bid administered 2 to 12 hrs of post-infection measured after 24 hrs relative to untreated control; format: functional; how it was run: as §3
[12] = test system: Pseudomonas aeruginosa; experiment: Antibacterial activity against Pseudomonas aeruginosa PA1145 in BALB/c mouse model of lung infection assessed as reduction in log10CFU per gram of lung at 40 mg/kg, iv bid administered 2 to 12 hrs of post-infection measured after 24 hrs relative to untreated control; format: functional; how it was run: as §3
[13] = test system: Acinetobacter baumannii; experiment: Antibacterial activity against gram-negative Acinetobacter baumannii AB250 by CLSI method; format: functional
How it was run: (§4)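 Broth microdilution MIC per CLSI in cation-adjusted Mueller Hinton broth, prepared fresh and held at 4 °C. Defibrinated horse blood added where appropriate. Compounds serially diluted in sterile deionized water. Strains from ATCC unless otherwise noted. Runs accepted when comparator antibiotics fell within QC ranges for ATCC quality control strains.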

[14] = test system: Stenotrophomonas maltophilia; experiment: Antibacterial activity against gram-negative Stenotrophomonas maltophilia SM256 by CLSI method; format: functional; how it was run: as §4
[15] = test system: Burkholderia cenocepacia; experiment: Antibacterial activity against gram-negative Burkholderia cenocepacia BC240 by CLSI method; format: functional
How it was run: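 Defibrinated horse blood added where appropriate. Compounds serially diluted in sterile deionized water. Strains from ATCC unless otherwise noted. Runs accepted when comparator antibiotics fell within QC ranges for ATCC quality control strains.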

[16] = test system: Enterococcus faecalis; experiment: Antibacterial activity against gram-positive Enterococcus faecalis EFs327 harboring tet(M) by CLSI method; format: functional
How it was run: (§5)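 CLSI broth microdilution MIC in fresh cation-adjusted Mueller Hinton broth, supplemented with defibrinated horse blood where appropriate. Compounds serially diluted in sterile deionized water. Runs accepted when comparator antibiotics against ATCC quality-control strains fell within recommended ranges.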

[17] = test system: Enterococcus faecium; experiment: Antibacterial activity against gram-positive Enterococcus faecium EFm404 harboring tet(M) by CLSI method; format: functional; how it was run: as §5
[18] = test system: Klebsiella pneumoniae; experiment: Antibacterial activity against gram-negative Klebsiella pneumoniae KP457 harboring blacTX-M-15 extended spectrum beta-lactamase gene by CLSI method; format: functional; how it was run: as §5
[19] = test system: Proteus mirabilis; experiment: Antibacterial activity against gram-negative Proteus mirabilis PM385 by CLSI method; format: functional; how it was run: as §4
[20] = test system: Pseudomonas aeruginosa; experiment: Antibacterial activity against gram-negative Pseudomonas aeruginosa PA555 by CLSI method; format: functional; how it was run: as §4
[21] = test system: Enterobacter cloacae; experiment: Antibacterial activity against gram-negative Enterobacter cloacae EC1603 harboring tet(A) by CLSI method; format: functional; how it was run: as §5
[22] = test system: Staphylococcus aureus; experiment: Antibacterial activity against gram-positive Staphylococcus aureus SA101 by CLSI method; format: functional; how it was run: as §4
[23] = test system: Staphylococcus aureus; experiment: Antibacterial activity against gram-positive Staphylococcus aureus SA161 harboring tet(M) by CLSI method; format: functional; how it was run: as §5
[24] = test system: Staphylococcus aureus; experiment: Antibacterial activity against gram-positive Staphylococcus aureus SA158 harboring tet(K) by CLSI method; format: functional; how it was run: as §5
[25] = test system: Streptococcus pneumoniae; experiment: Antibacterial activity against gram-positive Streptococcus pneumoniae SP160 harboring tet(M) by CLSI method; format: functional; how it was run: as §5
[26] = test system: Escherichia coli; experiment: Antibacterial activity against gram-negative Escherichia coli EC107 by CLSI method; format: functional; how it was run: as §4
[27] = test system: Escherichia coli; experiment: Antibacterial activity against gram-negative Escherichia coli EC155 harboring tet(A) by CLSI method; format: functional; how it was run: as §5

C[C@@H](O)[C@H]1C(=O)N2C(C(=O)O)=C(S[C@@H]3CN[C@H](C(=O)N(C)C)C3)[C@H](C)[C@H]12 [MEROPENEM]
MIC [1]: 0.125 µg/mL (≈ 0.326 µM) | Activity [2]: 2.9 deltalog10CFU | Activity [3]: 4.2 deltalog10CFU | Activity [4]: 4.9 deltalog10CFU

NC[C@H]1O[C@H](O[C@H]2[C@H](O)[C@@H](O[C@H]3O[C@H](CO)[C@@H](O)[C@H](N)[C@H]3O)[C@H](N)C[C@@H]2N)[C@H](N)C[C@@H]1O [TOBRAMYCIN]
MIC [5]: 1 µg/mL (≈ 2.14 µM) | Activity [6]: inactive

CN(C)[C@@H]1C(O)=C(C(N)=O)C(=O)[C@@]2(O)C(O)=C3C(=O)c4c(O)cc([C@@H]5CCCN5)c(C(F)(F)F)c4C[C@H]3C[C@@H]12
Activity [7]: Dose-dependent effect | Activity [8]: Dose-dependent effect | MIC [9]: 2 µg/mL (≈ 3.63 µM) | Activity [10]: 1.7 deltalog10CFU | Activity [11]: 2.3 deltalog10CFU | Activity [12]: 3.7 deltalog10CFU | MIC [1]: 4 µg/mL (≈ 7.25 µM) | Activity [2]: 0.4 deltalog10CFU | Activity [3]: 0.9 deltalog10CFU | Activity [4]: 1.9 deltalog10CFU | MIC [13]: 2 µg/mL (≈ 3.63 µM) | MIC [14]: 1 µg/mL (≈ 1.81 µM) | MIC [15]: 8 µg/mL (≈ 14.5 µM) | MIC [16]: 1 µg/mL (≈ 1.81 µM) | MIC [17]: 0.25 µg/mL (≈ 0.453 µM) | MIC [18]: 0.125 µg/mL (≈ 0.227 µM) | MIC [19]: 0.5 µg/mL (≈ 0.907 µM) | MIC [20]: 4 µg/mL (≈ 7.25 µM) | MIC [21]: 8 µg/mL (≈ 14.5 µM) | MIC [22]: 0.0625 µg/mL (≈ 0.113 µM) | MIC [23]: 4 µg/mL (≈ 7.25 µM) | MIC [24]: ≤ 0.0156 µg/mL | MIC [25]: ≤ 0.0156 µg/mL | MIC [26]: ≤ 0.0156 µg/mL | MIC [27]: 2 µg/mL (≈ 3.63 µM)
